Experimental findings from ChEMBL document CHEMBL1131598, “Synthesis and anticonvulsant activity of a new class of 2-[(arylalky)amino]alkanamide derivatives” (J Med Chem, 1998) are described below.

Assay type in all cases: functional
For assay [1], the system named is Mus musculus. In words: Compound was tested for anticonvulsant potency using the intravenous-BIC (bicuculline) test in mice; 7 out of 20 mice exhibited anticonvulsant activity.
The subject of assay [2] is Mus musculus. In words: Compound was tested for anticonvulsant potency using the intravenous-BIC (bicuculline) test in mice; 6 out of 20 mice exhibited anticonvulsant activity.
Assay [3] relates to Mus musculus. In words: Compound was tested for anticonvulsant potency using the intravenous-BIC (bicuculline) test in mice; 4 out of 20 mice exhibited anticonvulsant activity.
The test system of assay [4] is Mus musculus. In words: Compound was tested for anticonvulsant potency using the intravenous-BIC (bicuculline) test in mice; 2 out of 10 mice exhibited anticonvulsant activity.
The subject of assay [5] is Mus musculus. Nature of the assay: Compound was tested for anticonvulsant potency using the intravenous-BIC (bicuculline) test in mice; 1 out of 10 mice exhibited anticonvulsant activity.
The test system of assay [6] is Mus musculus. Nature of the assay: Compound was tested for anticonvulsant potency using the intravenous-BIC (bicuculline) test in mice; 2 out of 20 mice exhibited anticonvulsant activity.
For assay [7], the system named is Mus musculus. Nature of the assay: Compound was tested for anticonvulsant potency using the intravenous-BIC (bicuculline) test in mice; 3 out of 20 mice exhibited anticonvulsant activity.
For assay [8], the system named is Mus musculus. Nature of the assay: Compound was tested for anticonvulsant potency using the intravenous-BIC (bicuculline) test in mice; 8 out of 20 mice exhibited anticonvulsant activity.
Assay [9] deals with Mus musculus. Nature of the assay: Anticonvulsant potency using the intravenous-BIC (bicuculline) test in mice. The procedure, abridged: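 Male Crl:CD-1(ICR)BR mice (22-24 g) were dosed orally at 5 mL/kg 60 min before bicuculline 0.6 mg/kg, a dose giving tonic extensor convulsions in at least 97% of vehicle-treated mice. Protection from tonic extension was scored for each mouse. ED50 (95% confidence interval) was obtained by probit analysis, with 10-20 animals per dose.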

In assay [10] the test system is Mus musculus. Nature of the assay: Compound was tested for anticonvulsant potency using the STRY (strychnine) test in mice upon peroral administration. To be noted: po.
In assay [11] the test system is Mus musculus. Nature of the assay: Anticonvulsant potency using the PTX (picrotoxin) test in mice by peroral administration. The conditions noted are these: po.
Assay [12] concerns Mus musculus. Nature of the assay: Compound was tested for anticonvulsant potency using the 3-MPA (3-mercaptopropionic acid) test in mice upon peroral administration. The conditions noted are these: po. The method in brief: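 Male Crl:CD-1(ICR)BR mice (22-24 g) were dosed orally at 5 mL/kg 60 min before 3-mercaptopropionic acid 60 mg/kg sc, a dose convulsing at least 97% of vehicle-treated mice. The end point was hindlimb tonic extension. ED50 (95% confidence interval) was obtained by probit analysis, with 10-20 animals per dose.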

The species entered for assay [13] is Mus musculus. In words: Anticonvulsant potency using the maximal electroshock test in mice. The procedure, abridged: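 Male mice received intra-aural shocks through clip electrodes (0.7 s, 28 mA, 80 Hz pulse train, 0.4 ms pulses), a stimulus giving hindlimb tonic extension in at least 97% of controls. Compound was given orally 60 min or ip 30 min beforehand, at 5 mL/kg. Protection meant complete suppression of the hindlimb tonic extensor component. ED50 (95% confidence interval) was obtained by probit analysis, with 10-20 animals per dose.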
For orientation: Protection in the maximal electroshock model is a classic sign of anticonvulsant action.

Assay [14] is filed under the species Mus musculus. Nature of the assay: Compound was tested for toxicity using neurological impairment measured by rotarod test in mice. The method in brief:
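Trained male Crl:CD-1(ICR)BR mice, 22-24 g, dosed orally 60 min before being placed on a 3-cm rod turning at 10 rpm. Mice falling during a 2-min test were counted. Dosing volume 5 mL/kg, 10-20 animals/dose. TD50, the dose making 50% fall, by probit analysis with 95% confidence interval. Some values given as fraction affected at one dose.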

The term ED50 denotes the midpoint of the dose-response relation. As usually defined, the TD50 is the 50% point of the dose-response relation for the toxic effect studied. Read a low TD50 as greater toxicity.

A value given as a limit tells only on which side of the number the result lay.

For `CNC(=O)[C@@H](CO)NCc1ccc(OCc2cccc([N+](=O)[O-])c2)cc1`, in assay [1], the ED50 is over 400 mg/kg.

On to `O=C(CNCc1ccc(OCc2cccc(Cl)c2)cc1)OCc1ccccc1`, for which the median effective dose (ED50) in assay [2] was over 400 mg/kg.

`NC(=O)COCc1ccc(OCc2cccc(Cl)c2)cc1` showed an ED50 in assay [1] of over 400 mg/kg.

In assay [3], `O=C(O)CNCc1ccc(OCc2cccc(Cl)c2)cc1` came in with an ED50 of over 400 mg/kg.

In turn, `C[C@@H](NCc1ccc(OCc2ccncc2)cc1)C(N)=O` yielded an ED50 in assay [4] of over 400 mg/kg.

Turning to `C[C@@H](NCc1ccc(NC(=O)c2ccccc2)cc1)C(N)=O`, the ED50 in assay [5] was over 400 mg/kg.

Consider `CNC(=O)[C@@H](Cc1ccccc1)NCc1ccc(OCc2ccccc2)cc1`, for which the ED50 in assay [6] is over 400 mg/kg.

`CCOC(=O)CNCc1ccc(OCc2cccc(Cl)c2)cc1` gave an ED50 in assay [7] of over 400 mg/kg.

`NC(=O)CCNCCc1ccc(OCc2cccc(Cl)c2)cc1`: in assay [8], the ED50 was over 400 mg/kg.

In the case of `O=C1NC(=O)C(c2ccccc2)(c2ccccc2)N1` [PHENYTOIN], the ED50 in assay [9] is 42.1 mg/kg; in assay [10], over 200 mg/kg; in assay [11], over 100 mg/kg; in assay [12] it was 11.3 mg/kg; in assay [13] it was 3.8 mg/kg. The molecule also came in with a TD50 in assay [14] of 243 mg/kg.
